Measured values as given in ChEMBL document CHEMBL3774373, “Activity and Predicted Nephrotoxicity of Synthetic Antibiotics Based on Polymyxin B” (J Med Chem, 2016).
Values after ≈ are worked out from the molar mass of the structure shown. Numbered stars: 1 amine (or outer) side, 2 acyl side, 3 side chain; on linkers, the order of the positions; unused ones are H or OH. Bridge positions count the residues as written; N and C are the ends. Square brackets hold non-standard residues; d marks the D form. Peptide text beside a SMILES is read from it. * marks the point of attachment. NH(2-ClPh) = Clc1ccccc1N*; Octanoyl = CCCCCCCC(=O)*; Dab = NCC[C@H](N)C(=O)O; CO = O=C([*:1])[*:2]

What was measured:
HepG2 = assay: (§1) Cytotoxicity against human HepG2 cells after 24 hrs by resazurin assay; assay type: cell-based; conditions: hepg2, 24 h
HEK293 = assay: (§2) Cytotoxicity against HEK293 cells after 24 hrs by resazurin assay; assay type: cell-based; conditions: human, hek293, 24 h
[1] = Cytotoxicity against HK2 cells assessed as LDH release by Western blot analysis; assay type: cell-based, HK-2; conditions: human
[2] = Cytotoxicity against HK2 cells assessed as GGT release by Western blot analysis; assay type: cell-based, HK-2; conditions: human
Escherichia coli [3] = assay: Antibacterial activity against Escherichia coli ATCC 25922 after 18 hrs by 2 fold serial dilution method; assay type: functional; conditions: ATCC 25922, 18 h
Procedure, shortened: (§3)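 Overnight cultures in nutrient or Mueller Hinton broth at 37 °C with shaking, diluted 50-fold into fresh MHB and grown 1.5–3 h to mid-log. Inoculum 5×10^5 CFU/mL in 2-fold serial dilutions, final range 32 to 0.015 μg/mL. MIC read visually after 18 h at 37 °C as the lowest concentration with no visible growth.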

Klebsiella pneumoniae [4] = assay: Antibacterial activity against Klebsiella pneumoniae ATCC 13883 after 18 hrs by 2 fold serial dilution method; assay type: functional; conditions: ATCC 13883, 18 h; procedure, shortened: as §3
Klebsiella pneumoniae [5] = assay: Antibacterial activity against multidrug resistant Klebsiella pneumoniae ATCC 700603 after 18 hrs by 2 fold serial dilution method; assay type: functional; conditions: Klebsiella pneumoniae, 700603, 18 h
Procedure, shortened: (§4)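 Overnight cultures at 37 °C in nutrient or Mueller Hinton broth with shaking were diluted 50-fold in MHB and grown 1.5–3 h to mid-log phase. The inoculum was 5×10^5 CFU/mL in MHB. Compounds were 2-fold serially diluted, final 32 to 0.015 μg/mL. After 18 h at 37 °C, the MIC was read visually as the lowest concentration with no visible growth.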

Klebsiella pneumoniae [6] = assay: Antibacterial activity against Klebsiella pneumoniae ATCC BAA-2146 expressing NDM-1 after 18 hrs by 2 fold serial dilution method; assay type: functional; conditions: ATCC BAA-2146, 18 h; procedure, shortened: as §4
Acinetobacter baumannii [7] = assay: Antibacterial activity against Acinetobacter baumannii ATCC 19606 after 18 hrs by 2 fold serial dilution method; assay type: functional; conditions: ATCC 19606, 18 h; procedure, shortened: as §3
Pseudomonas aeruginosa [8] = assay: Antibacterial activity against Pseudomonas aeruginosa ATCC 27853 after 18 hrs by 2 fold serial dilution method; assay type: functional; conditions: ATCC 27853, 18 h; procedure, shortened: as §3
Pseudomonas aeruginosa [9] = assay: Antibacterial activity against clinical isolate polymyxin resistant Pseudomonas aeruginosa FADDI-PA070 after 18 hrs by 2 fold serial dilution method; assay type: functional; conditions: FADDI-PA070, 18 h
Procedure, shortened: (§5)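 Polymyxin-resistant clinical isolates were grown overnight at 37 °C in NB or MHB with shaking, diluted 50-fold in MHB and grown 1.5–3 h to mid-log phase. The inoculum was 5×10^5 CFU/mL. Compounds were 2-fold broth serial dilutions, final 32 to 0.015 μg/mL; the polymyxin controls ran 128–0.06 μg/mL. The MIC was the lowest concentration with no visible growth after 18 h at 37 °C.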

Pseudomonas aeruginosa [10] = assay: Antibacterial activity against clinical isolate polymyxin resistant Pseudomonas aeruginosa PA9704 after 18 hrs by 2 fold serial dilution method; assay type: functional; conditions: PA9704, 18 h; procedure, shortened: as §5
Acinetobacter baumannii [11] = assay: Antibacterial activity against clinical isolate carbapenem and polymyxin resistant Acinetobacter baumannii Ptyela 100734512:2 after 18 hrs by 2 fold serial dilution method; assay type: functional; conditions: Ptyela 100734512:2, 18 h; procedure, shortened: as §5
Klebsiella pneumoniae [12] = assay: Antibacterial activity against clinical isolate carbapenem and polymyxin resistant Klebsiella pneumoniae Koprana 100650661:1 after 18 hrs by 2 fold serial dilution method; assay type: functional; conditions: Koprana 100650661:1, 18 h; procedure, shortened: as §5
Klebsiella pneumoniae [13] = assay: Antibacterial activity against clinical isolate carbapenem and polymyxin resistant Klebsiella pneumoniae 138-16357-20362 after 18 hrs by 2 fold serial dilution method; assay type: functional; conditions: 138-16357-20362, 18 h; procedure, shortened: as §5
[14] = as §1; assay type: cell-based; conditions: HepG2 cells
[15] = as §2; assay type: cell-based; conditions: human, HEK293 cells
Staphylococcus aureus [16] = assay: microbe, parasite or virus in culture; conditions: ATCC 25923, 18 h
Escherichia coli [17] = assay: Antibacterial activity against Escherichia coli; assay type: functional
Pseudomonas aeruginosa [18] = assay: Antibacterial activity against Pseudomonas aeruginosa; assay type: functional
Staphylococcus aureus [19] = assay: Antibacterial activity against Staphylococcus aureus; assay type: functional
Pseudomonas aeruginosa [20] = assay: Antibacterial activity against Pseudomonas aeruginosa after 16 to 20 hrs by 2 fold broth microdilution method; assay type: functional
Acinetobacter baumannii [21] = assay: Antibacterial activity against Acinetobacter baumannii after 16 to 20 hrs by 2 fold broth microdilution method; assay type: functional
Escherichia coli [22] = assay: Antibacterial activity against Escherichia coli after 16 to 20 hrs by 2 fold broth microdilution method; assay type: functional
Klebsiella pneumoniae [23] = assay: Antibacterial activity against Klebsiella pneumoniae after 16 to 20 hrs by 2 fold broth microdilution method; assay type: functional
Escherichia coli [24] = assay: Antibacterial activity against Escherichia coli after 24 hrs by macrobroth dilution method; assay type: functional
Pseudomonas aeruginosa [25] = assay: Antibacterial activity against Pseudomonas aeruginosa after 24 hrs by macrobroth dilution method; assay type: functional
Staphylococcus aureus [26] = assay: Antibacterial activity against Staphylococcus aureus after 24 hrs by macrobroth dilution method; assay type: functional
[27] = primary human renal proximal tubule epithelial cells, read-out: CC50

Row | Compound | MIC (Escherichia coli [3]) [µg/mL] | MIC (Klebsiella pneumoniae [4]) [µg/mL] | MIC (Klebsiella pneumoniae [5]) [µg/mL] | MIC (Klebsiella pneumoniae [6]) [µg/mL] | MIC (Acinetobacter baumannii [7]) [µg/mL] | MIC (Pseudomonas aeruginosa [8]) [µg/mL] | MIC (Pseudomonas aeruginosa [9]) [µg/mL] | MIC (Pseudomonas aeruginosa [10]) [µg/mL] | MIC (Acinetobacter baumannii [11]) [µg/mL] | MIC (Klebsiella pneumoniae [12]) [µg/mL] | MIC (Klebsiella pneumoniae [13]) [µg/mL] | CC50 at 24 h [14] [µM] | MIC (Staphylococcus aureus [16]) [µg/mL] | also measured
1 | GENTAMICIN |  |  |  |  |  |  |  |  |  |  |  |  |  | CC50 (HepG2): > 300 µM; CC50 (HEK293): > 300 µM; CC50 ([1]; hk-2): 33 µg/mL; CC50 ([2]; hk-2): 33 µg/mL
2 | CCCCCCCC(=O)N[C@@H](CCN)C(=O)N[C@H](C(=O)NCC(=O)N[C@H]1CCNC(=O)[C@H]([C@@H](C)O)NC(=O)[C@H](CCN)NC(=O)[C@H](CCN)NC(=O)[C@H](CC(C)C)NC(=O)[C@@H](Cc2ccccc2)NC(=O)[C@H](CCN)NC1=O)[C@@H](C)O (Octanoyl-[Dab]TG[Dab][Dab][dF]L[Dab][Dab]T; lactam 4-C) | 0.5 (≈ 0.436 µM) | 0.5 (≈ 0.436 µM) | 1 (≈ 0.872 µM) | 0.5 (≈ 0.436 µM) | 1 (≈ 0.872 µM) | 2 (≈ 1.74 µM) | > 32 | > 32 | > 32 | > 32 | > 32 | > 300 | > 64 | CC50 at 24 h [15]: > 300 µM; CC50 [1, 27]: 122 µg/mL (≈ 106 µM); CC50 [2, 27]: > 128 µg/mL
3 | CCCCCCCC(=O)N[C@H](C(=O)N[C@@H](CCN)C(=O)N[C@H]1CCNC(=O)[C@H]([C@@H](C)O)NC(=O)[C@H](CCN)NC(=O)[C@H](CCN)NC(=O)[C@H](CC(C)C)NC(=O)[C@@H](Cc2ccccc2)NC(=O)[C@H](CCN)NC1=O)[C@@H](C)O [Octanoyl Polymixin B nonapeptide] (Octanoyl-T[Dab][Dab][Dab][dF]L[Dab][Dab]T; lactam 3-C) | 1 (≈ 0.918 µM) | 1 (≈ 0.918 µM) | 2 (≈ 1.84 µM) | 2 (≈ 1.84 µM) | 2 (≈ 1.84 µM) | 0.5 (≈ 0.459 µM) | > 32 | > 32 | > 32 | > 32 | > 32 | > 300 | > 32 | MIC (Escherichia coli [17]): 0.03 µg/mL (≈ 0.0275 µM); MIC (Pseudomonas aeruginosa [18]): 4 µg/mL (≈ 3.67 µM); MIC (Staphylococcus aureus [19]): > 16 µg/mL
4 | CC(C)C[C@@H]1NC(=O)[C@@H](Cc2ccccc2)NC(=O)[C@H](CCN)NC(=O)[C@@H](NC(=O)[C@H](CCN)NC(=O)[C@@H](NC(=O)[C@H](CCN)NC(=O)Nc2ccccc2Cl)[C@@H](C)O)CCNC(=O)[C@H]([C@@H](C)O)NC(=O)[C@H](CCN)NC(=O)[C@H](CCN)NC1=O ({NH(2-ClPh)-CO}-[Dab]T[Dab][Dab][Dab][dF]L[Dab][Dab]T; lactam 4-C) | 1 (≈ 0.822 µM) | 2 (≈ 1.64 µM) | 2 (≈ 1.64 µM) | 4 (≈ 3.29 µM) | 1 (≈ 0.822 µM) | 0.5 (≈ 0.411 µM) | > 32 | > 32 | > 32 | > 32 | > 32 | > 300 | > 32 | MIC90 (Pseudomonas aeruginosa [20]): 2 µg/mL (≈ 1.64 µM); MIC90 (Acinetobacter baumannii [21]): 4 µg/mL (≈ 3.29 µM); MIC90 (Escherichia coli [22]): 2 µg/mL (≈ 1.64 µM); MIC90 (Klebsiella pneumoniae [23]): 4 µg/mL (≈ 3.29 µM)
5 | CCCCCCCC(=O)N[C@@H](CCN)C(=O)N[C@H](C(=O)N[C@@H](CCN)C(=O)N[C@H]1CCNC(=O)[C@H]([C@@H](C)O)NC(=O)[C@H](CCNC(=O)[C@@H](N)CCCNC(=N)N)NC(=O)[C@H](CCN)NC(=O)[C@H](CC(C)C)NC(=O)[C@@H](Cc2ccccc2)NC(=O)[C@H](CCN)NC1=O)[C@@H](C)O (Octanoyl-[Dab]T[Dab][Dab][Dab][dF]L[Dab][Dab](Arg)T; lactam 4-C) | 32 (≈ 23.8 µM) | 32 (≈ 23.8 µM) | 8 (≈ 5.95 µM) | 8 (≈ 5.95 µM) | 16 (≈ 11.9 µM) | 32 (≈ 23.8 µM) | > 32 | > 32 | > 32 | > 32 | > 32 | > 300 | > 32 | MIC (Escherichia coli [24]): 0.16 µg/mL (≈ 0.119 µM); MIC (Pseudomonas aeruginosa [25]): 0.03 µg/mL (≈ 0.0223 µM); MIC (Staphylococcus aureus [26]): 2 µg/mL (≈ 1.49 µM)
